# Measured values collected from several papers.
# Compare with care: the assays were run in different laboratories.
SMILES,tested on,test,test system,conditions,quantity,value
COc1cccc(C=Nc2ccc(SCc3cc(=O)c(O)co3)cc2)c1,,"DPPH scavenging, absorbance",,30 min,IC50,11.6 µM
CC[C@H](C)C[C@H](C)CCCCCCCCC(=O)N[C@H]1C[C@@H](O)[C@@H](NCCN)NC(=O)[C@@H]2[C@@H](O)CCN2C(=O)[C@H]([C@H](O)CCN)NC(=O)[C@H]([C@H](O)[C@@H](O)c2ccc(O)cc2)NC(=O)[C@@H]2C[C@@H](O)CN2C(=O)[C@H]([C@@H](C)O)NC1=O,Candidozyma auris,"microbial growth, broth dilution",,48 h,MIC,2 µg/mL
CCc1ccc(C=Nc2ccc(SCc3cc(=O)c(O)co3)cc2)cc1,,"DPPH scavenging, absorbance",,30 min,IC50,20.5 µM
O=C(NCc1ccc(C(F)(F)F)cc1)c1cn(Cc2ccc(Cl)cc2)c2ccc(Oc3ccccc3)cc2c1=O,MCF7,"cell growth or viability, MTT",,24 h,IC50,177 µM
Cc1ccc(C=Nc2ccc(SCc3cc(=O)c(O)co3)cc2)cc1,,"DPPH scavenging, absorbance",,30 min,IC50,9.06 µM
O=C(NCc1ccc(F)cc1)c1cn(Cc2ccc(F)cc2)c2ccc(Oc3ccccc3)cc2c1=O,MCF7,"cell growth or viability, MTT",,,IC50,≥ 200 µM
CCc1ccccc1C=Nc1ccc(SCc2cc(=O)c(O)co2)cc1,,"DPPH scavenging, absorbance",,30 min,IC50,25.2 µM
CCCCS(=O)(=O)NCC1COC2(CCN(C(=O)C3(c4ccccc4)CCCC3)CC2)O1 (centres unmarked),Chikungunya virus,"viral replication, inhibitor",,40 µM,inhibition,95%
O=c1cc(CSc2ccc(N=Cc3ccc([N+](=O)[O-])cc3)cc2)occ1O,,"DPPH scavenging, absorbance",,30 min,IC50,28.5 µM
CCCCCCN(CC1COC2(CCN(C(=O)C3(c4ccccc4)CCCC3)CC2)O1)S(=O)(=O)N(C)Cc1ccccc1 (centres unmarked),Chikungunya virus,"viral replication, inhibitor",,40 µM,inhibition,70%
CC(C)C[C@@H](NC(=O)[C@H](C)NC(=O)CNC(=O)[C@@H](NC=O)C(C)C)C(=O)N[C@@H](C)C(=O)N[C@@H](C(=O)N[C@H](C(=O)N[C@@H](C(=O)N[C@@H](Cc1c[nH]c2ccccc12)C(=O)N[C@H](CC(C)C)C(=O)N[C@@H](Cc1ccc2cc[nH]c2c1)C(=O)N[C@H](CC(C)C)C(=O)N[C@@H](Cc1c[nH]c2ccccc12)C(=O)N[C@H](CC(C)C)C(=O)N[C@@H](Cc1c[nH]c2ccccc12)C(=O)NCCO)C(C)C)C(C)C)C(C)C,MCF7,"cell growth or viability, SRB",,48 h,GI50,0.11 µM
O=C(N1CCC2(CC1)OCC(CNS(=O)(=O)c1ccc(-c3ccccc3)cc1)O2)C1(c2ccccc2)CCCC1 (centres unmarked),Chikungunya virus,"viral replication, inhibitor",,40 µM,inhibition,75%
O=C(NCc1ccc(Cl)cc1)c1cn(Cc2ccc(Cl)cc2)c2ccc(Oc3ccccc3)cc2c1=O,MCF7,"cell growth or viability, MTT",,48 h,IC50,171 µM
CC(Oc1ccc(O)cc1)(P(=O)(O)O)P(=O)(O)O,Chikungunya virus,viral replication,Vero,,IC50,548 µM
S=P1(C2CCCCC2)CCCCC1,SW-620,"cell growth or viability, MTT",,72 h,IC50,> 100 µM
O=C(NCc1ccc(F)cc1)c1cn(Cc2ccc(C(F)(F)F)cc2)c2ccc(Oc3ccccc3)cc2c1=O,MCF7,"cell growth or viability, MTT",,48 h,IC50,4.36 µM
CC(C)C[C@@H](NC(=O)[C@H](C)NC(=O)CNC(=O)[C@@H](NC=O)C(C)C)C(=O)N[C@@H](C)C(=O)N[C@@H](C(=O)N[C@H](C(=O)N[C@@H](C(=O)N[C@@H](Cc1c[nH]c2ccccc12)C(=O)N[C@H](CC(C)C)C(=O)N[C@@H](Cc1ccc2[nH]ccc2c1)C(=O)N[C@H](CC(C)C)C(=O)N[C@@H](Cc1c[nH]c2ccccc12)C(=O)N[C@H](CC(C)C)C(=O)N[C@@H](Cc1c[nH]c2ccccc12)C(=O)NCCO)C(C)C)C(C)C)C(C)C,MCF7,"cell growth or viability, SRB",,48 h,GI50,0.106 µM
